Measurements: ChEMBL document CHEMBL3352721, “Identification, optimization, and pharmacology of acylurea GHS-R1a inverse agonists” (J Med Chem, 2014)
One block for each compound: values may come before it. Activity calls are given as the source filed them. No cut-off for these calls is given here. Non-standard residues stand in square brackets, D forms with d. Residues, ends and D or L forms follow the SMILES beside them. dTrp(2-Me) = Cc1[nH]c2ccccc2c1C[C@@H](N)C(=O)O

Tests used:
Mus musculus [1] = assay: Increase in food intake in po dosed C57Bl6j mouse free feeding model measured in 2 hrs intervals; format: functional, organism-based
In short: (§1)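 Male mice (C57Bl6j, GHSr1-/- or wild-type littermates) were acclimatized 3 weeks to reversed light-dark, then individually housed 7 days and grouped (n=10-12) by baseline intake and body weight. Suspensions in 1% Pluronic F127 or vehicle were gavaged at 10 mL/kg about 1 h before dark onset. Pre-weighed food was reweighed at 2, 4, 6 and 24 h.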

[2] = Lipophilicity, logD of the compound; format: physicochemical; details: octanol/water
[3] = Ratio of drug level in homogenized brain to plasma in CD1 mouse at 2 mg/kg, po measured after 6 hrs by LC-MS/MS method; format: ADME, organism-based; design: dose 2 mg/kg, route oral; details: read-out: BPR
In short: (§2)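 CD-1 mice dosed PO in 1% Pluronic F127. Drug was measured in homogenized brain and in plasma 6 h after dosing and expressed as a brain:plasma ratio. The free ratio used free fraction measured in mouse plasma and rat brain (brain slice or brain homogenate).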

[4] = target: Growth hormone secretagogue receptor type 1 (Homo sapiens, UniProt Q92847); assay: Displacement of [125I]human ghrelin from human GHS-R1a expressed in HEK cell membranes after 60 mins by gamma counting method; design: species or system HEK293
MDR1 [5] = assay: Apparent permeability in MDCK cells expressing MDR1 at 10 uM assessed as apical to basolateral side transport; format: ADME, cell-based, Canis lupus familiaris; details: dog
In short: (§3)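 MDCK-MDR1 monolayers incubated with compound at 10 µM; permeability measured in both A→B and B→A directions, giving Papp A-B (x10^6 cm/s) and the efflux ratio.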

MDR1 [6] = assay: Efflux ratio in MDCK cells expressing MDR1 at 10 uM; format: ADME, cell-based, Canis lupus familiaris; details: dog; in short: as §3
[7] = Cmax in CD1 mouse at 2 mg/kg, po by LC-MS/MS method; format: ADME, organism-based; design: dose 2 mg/kg, route oral; details: in vivo
In short: (§4)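 Oral gavage in male HW rats, beagle dogs or CD-1 mice, vehicle Pluronic F127 in water. EDTA plasma was collected over 24 h and quantified by LC/MS/MS after acetonitrile precipitation. Cmax and bioavailability were obtained by non-compartmental analysis against IV data.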

[8] = Ratio of free drug level in homogenized brain to plasma in CD1 mouse measured 6 hrs after oral dosing by LC-MS/MS method; format: ADME; in short: as §2
[9] = Ratio of drug level in homogenized brain to plasma in CD1 mouse at 0.9 mg/kg, po measured after 6 hrs by LC-MS/MS method; format: ADME, organism-based; design: dose 0.9 mg/kg, route oral; details: read-out: BPR; in short: as §2
[10] = Clearance in beagle dog at 2 mg/kg, iv; format: ADME, organism-based, Canis lupus familiaris; design: dose 2 mg/kg, route intravenous; details: in vivo
In short: (§5)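 Male HW rats, beagle dogs or CD-1 mice received an IV bolus in 5% DMSO/95% hydroxypropyl-β-cyclodextrin (30% w/v). EDTA plasma was sampled over 24 h and assayed by LC/MS/MS after acetonitrile protein precipitation. CL and Vss were obtained by non-compartmental analysis.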

Mus musculus [11] = assay: Reduction in free feeding level in po dosed C57Bl6j mouse free feeding model measured during 2 to 6 hrs; format: functional, organism-based; in short: as §1
Mus musculus [12] = assay: Reduction in free feeding level in po dosed C57Bl6j mouse free feeding model measured over 24 hrs period; format: functional, organism-based; in short: as §1
[13] = Volume of distribution at steady state in CD1 mouse at 2 mg/kg, iv; format: ADME, organism-based; design: dose 2 mg/kg, route intravenous; details: in vivo, read-out: Vdss; in short: as §5
[14] = Cmax in beagle dog at 2 mg/kg, po; format: ADME, organism-based, Canis lupus familiaris; design: dose 2 mg/kg, route oral; details: in vivo; in short: as §4
[15] = Oral bioavailability in CD1 mouse at 1.3 mg/kg; format: ADME, organism-based; details: in vivo; in short: as §4
[16] = Cmax in Han-Wistar rat at 2 mg/kg, po; format: ADME, organism-based; design: dose 2 mg/kg, route oral; details: in vivo; in short: as §4
[17] = target: Growth hormone secretagogue receptor type 1 (Rattus norvegicus) (UniProt O08725); assay: Displacement of [125I]human ghrelin from rat GHS-R1a expressed in HEK cell membranes after 60 mins by gamma counting method; details: hek293
[18] = Ratio of drug level in homogenized brain to plasma in Han-Wistar rat measured 1 hr after iv bolus then iv infusion by LC-MS/MS method; format: ADME, organism-based; details: read-out: BPR
In short: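 Brain:plasma ratio in homogenized brain 1 h after IV bolus followed by IV infusion. The free ratio used free fractions measured in plasma and brain (brain slice method or brain homogenate).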

[19] = Unbound fraction in Han-Wistar rat plasma; format: ADME, cell-free
[20] = Oral bioavailability in beagle dog at 2 mg/kg; format: ADME, organism-based, Canis lupus familiaris; details: in vivo; in short: as §4
[21] = Displacement of [125I]human ghrelin from mouse GHS-R1a expressed in HEK cell membranes after 60 mins by gamma counting method; details: hek293
In short: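 HEK cell membranes stably overexpressing mouse or rat GHS-R1a (4 µg/well) incubated 60 min at rt with 20 pM [125I]human ghrelin and competing compound. Buffer: 50 mM Tris-HCl, 5 mM MgCl2, 0.01% BSA, pH 7.4, plus 10 µM methyl arachidonyl fluorophosphonate. Stopped by filtration over PEI-soaked GF/C filters with ice-cold washes, then gamma counting. IC50 is the mean of ≥2 independent determinations.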

[22] = Oral bioavailability in Han-Wistar rat at 2 mg/kg; format: ADME, organism-based; details: Han-Wistar, in vivo; in short: as §4
Mus musculus [23] = assay: Reduction in free feeding level in po dosed C57Bl6j mouse free feeding model measured during 0 to 2 hrs; format: functional, organism-based; in short: as §1
[24] = Cmax in CD1 mouse at 1.3 mg/kg, po; format: ADME, organism-based; design: dose 1.3 mg/kg, route oral; details: in vivo; in short: as §4
[25] = Clearance in CD1 mouse at 2 mg/kg, iv; format: ADME, organism-based; design: dose 2 mg/kg, route intravenous; details: in vivo; in short: as §5
[26] = Unbound fraction in beagle dog plasma; format: ADME, cell-free, Canis lupus familiaris
[27] = Volume of distribution at steady state in Han-Wistar rat at 2 mg/kg, iv; format: ADME, organism-based; design: dose 2 mg/kg, route intravenous; details: in vivo, read-out: Vdss; in short: as §5
[28] = Clearance in Han-Wistar rat at 2 mg/kg, iv; format: ADME, organism-based; design: dose 2 mg/kg, route intravenous; details: in vivo; in short: as §5
[29] = Volume of distribution at steady state in beagle dog at 2 mg/kg, iv; format: ADME, organism-based, Canis lupus familiaris; design: dose 2 mg/kg, route intravenous; details: in vivo, read-out: Vdss; in short: as §5
[30] = Cmax in Han-Wistar rat at 2 mg/kg, po by LC-MS/MS method; format: ADME, organism-based; design: dose 2 mg/kg, route oral; details: in vivo; in short: as §4
[31] = Unbound fraction in CD1 mouse plasma; format: ADME, cell-free

Growth hormone secretagogue receptor type 1, sequence (Q92847 whole entry): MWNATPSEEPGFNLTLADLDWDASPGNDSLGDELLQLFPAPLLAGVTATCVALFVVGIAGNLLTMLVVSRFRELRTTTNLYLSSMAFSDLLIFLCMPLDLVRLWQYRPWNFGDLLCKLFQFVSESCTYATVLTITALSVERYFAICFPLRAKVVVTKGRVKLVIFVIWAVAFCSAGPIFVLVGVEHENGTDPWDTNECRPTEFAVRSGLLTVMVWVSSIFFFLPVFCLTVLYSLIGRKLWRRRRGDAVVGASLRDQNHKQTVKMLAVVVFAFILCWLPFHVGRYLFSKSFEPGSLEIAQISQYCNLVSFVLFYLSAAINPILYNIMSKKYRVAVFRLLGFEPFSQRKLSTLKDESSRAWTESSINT
Growth hormone secretagogue receptor type 1 (Rattus norvegicus), sequence (O08725 whole entry, looked up, the tested form may be a part): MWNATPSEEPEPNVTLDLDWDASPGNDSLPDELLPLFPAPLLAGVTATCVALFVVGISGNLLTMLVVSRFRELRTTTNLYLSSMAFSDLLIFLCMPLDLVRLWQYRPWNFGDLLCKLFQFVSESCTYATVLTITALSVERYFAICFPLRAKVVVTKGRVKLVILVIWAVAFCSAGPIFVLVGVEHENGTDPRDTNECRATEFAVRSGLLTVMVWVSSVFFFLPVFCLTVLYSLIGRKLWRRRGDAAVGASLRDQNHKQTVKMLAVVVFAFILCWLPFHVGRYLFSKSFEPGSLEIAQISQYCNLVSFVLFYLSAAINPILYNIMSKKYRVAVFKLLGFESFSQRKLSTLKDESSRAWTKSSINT

SMILES: Cc1[nH]c2ccccc2c1C[C@@H](NC(=O)[C@@H](N)Cc1c[nH]cn1)C(=O)N[C@@H](C)C(=O)N[C@@H](Cc1c[nH]c2ccccc12)C(=O)N[C@H](Cc1ccccc1)C(=O)N[C@@H](CCCCN)C(N)=O (H-H[dTrp(2-Me)]AW[dF]K-NH2)
Activity (Mus musculus [1]): Active

logD [2]: 2.6
Kp at 6 h [3]: 0.9
IC50 [4]: 33 nM
Papp A→B at 10 µM (MDR1 [5]): 1.1 ×10⁻⁶ cm/s
efflux ratio at 10 µM (MDR1 [6]): 15
Cmax [7]: 640 nM
Kp uu at 6 h [8]: 0.61
SMILES: Cc1ccnn1-c1ccc(Cl)c(C(=O)NC(=O)Nc2nc3ccc(S(=O)(=O)C4CCN(C)CC4)cc3s2)c1

logD [2]: 3
Kp at 6 h [9]: 0.072
IC50 [4]: 0.4 nM
Papp A→B at 10 µM (MDR1 [5]): 3 ×10⁻⁶ cm/s
efflux ratio at 10 µM (MDR1 [6]): 0.47
Cmax [7]: 840 nM
Kp uu at 6 h [8]: 0.38
SMILES: CN1CCC(S(=O)(=O)c2ccc3nc(NC(=O)NC(=O)c4cc(N5CCCC5)c(C#N)cc4Cl)sc3c2)CC1

clearance [10]: 0.69 mL/min/kg
logD [2]: 1.7
Vd [13]: 0.8 L/kg
Cmax [14]: 11000 nM
bioavailability [15]: 50%
Cmax [16]: 580 nM
IC50 [17]: 3.4 nM
Kp at 1 h [18]: < 0.03
fraction unbound [19]: 0.0035
bioavailability [20]: 87%
IC50 [21]: 1.1 nM
bioavailability [22]: 30%
Cmax [24]: 1300 nM
clearance [25]: 2.9 mL/min/kg
fraction unbound [26]: 0.0078
Papp A→B at 10 µM (MDR1 [5]): 0.53 ×10⁻⁶ cm/s
Vd [27]: 0.9 L/kg
clearance [28]: 2.6 mL/min/kg
Vd [29]: 0.3 L/kg
Cmax [30]: 1200 nM
fraction unbound [31]: 0.006
SMILES: CN1CCN(CCCS(=O)(=O)c2ccc3nc(NC(=O)NC(=O)c4cc(N5CCOCC5)ccc4Cl)sc3c2)CC1
Activity (Mus musculus [11]): inactive
Activity (Mus musculus [12]): inactive
Activity (Mus musculus [23]): Active
